The results in this text go back to ChEMBL document CHEMBL4304739, “Discovery of 3-(Indol-5-yl)-indazole Derivatives as Novel Myeloid Differentiation Protein 2/Toll-like Receptor 4 Antagonists for Treatment of Acute Lung Injury” (J Med Chem, 2019).

Activity calls are given as the source filed them. The calls are words filed in the database; no cut-off is given here.

In assay [1] the target is Non-receptor tyrosine-protein kinase TYK2 (Homo sapiens) (UniProt P29597). The assay is described as follows: Inhibition of wild-type human partial length TYK2 JH1 catalytic domain (V877 to C1187 residues) expressed in mammalian expression system at 1 uM by Kinomescan method. The method, boiled down:
(§1)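 Single-concentration screen at 1 μM on the KINOMEscan panel (98 kinases), run by the platform provider. Results are given as percent of control: % Ctrl = [(test signal − positive control signal)/(negative control signal − positive control signal)] × 100. DMSO serves as negative control (100% Ctrl) and a control compound as positive control (0% Ctrl). Lower values mean stronger binding hits.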

For assay [2], the target named is Serine/threonine-protein kinase PLK4 (Homo sapiens) (UniProt O00444). The assay is described as follows: Inhibition of wild-type human partial length PLK4 (M1 to S273 residues) expressed in mammalian expression system at 1 uM by Kinomescan method. The method, boiled down:
(§2)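 Binding-competition screen on the KINOMEscan platform, run by the provider, with the test compound at 1 μM. Readout is percent of control: (test signal − positive control signal)/(negative control signal − positive control signal) × 100. The DMSO negative control is set as 100% Ctrl and a control compound as 0% Ctrl. Lower values mean stronger hits.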

The target of assay [3] is Ephrin type-A receptor 2 (Homo sapiens) (UniProt P29317). The experiment in a line: Inhibition of wild-type human partial length EPHA2 (T593 to V891 residues) expressed in bacterial expression system at 1 uM by Kinomescan method. In outline: as §2
Assay [4] concerns the target Dual specificity mitogen-activated protein kinase kinase 2 (Homo sapiens) (UniProt P36507). The experiment in a line: Inhibition of wild-type human full length MEK2 (M1 to V400 residues) expressed in mammalian expression system at 1 uM by Kinomescan method. In outline: (§3)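 KINOMEscan competition binding screen at 1 μM compound. Results reported as % of control = (test − positive control)/(DMSO negative control − positive control) × 100, where lower values mean stronger hits.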

Assay [5] deals with MAP kinase-activated protein kinase 2 (Homo sapiens) (UniProt P49137). The assay is described as follows: Inhibition of wild-type human partial length MAPKAPK2 (V48 to D345 residues) expressed in bacterial expression system at 1 uM by Kinomescan method. In outline:
as §2

For assay [6], the target named is Serine/threonine-protein kinase pim-1 (Homo sapiens) (UniProt P11309). The assay is described as follows: Inhibition of wild-type human partial length PIM1 (A15 to K313 residues) expressed in bacterial expression system at 1 uM by Kinomescan method. The method, boiled down:
as §2

For assay [7], the target named is Fibroblast growth factor receptor 2 (Homo sapiens) (UniProt P21802). The assay is described as follows: Inhibition of wild-type human partial length FGFR2 (D457 to E769 residues) expressed in bacterial expression system at 1 uM by Kinomescan method. In outline:
as §2

Assay [8] addresses Proto-oncogene tyrosine-protein kinase Src (Homo sapiens) (UniProt P12931). The assay is described as follows: Inhibition of wild-type human partial length SRC (L240 to L536 residues) expressed in bacterial expression system at 1 uM by Kinomescan method. In outline: as §1
Assay [9] addresses Serine/threonine-protein kinase PAK 4 (Homo sapiens) (UniProt O96013). The experiment in a line: Inhibition of wild-type human partial length PAK4 (Q144 to R438 residues) expressed in bacterial expression system at 1 uM by Kinomescan method. The method, boiled down: as §2
The target of assay [10] is Fibroblast growth factor receptor 3 (Homo sapiens) (UniProt P22607). The experiment in a line: Inhibition of wild-type human partial length FGFR3 (R442 to S771 residues) expressed in bacterial expression system at 1 uM by Kinomescan method. The method, boiled down: as §2
The test system of assay [11] is Mus musculus. The experiment in a line: Antiinflammatory activity in LPS-induced C57BL/6 mouse model of acute lung injury assessed as reduction in airspace inflammation at 5 to 10 mg/kg, iv pretreated for 15 mins followed by LPS stimulation and measured after 6 hrs by H and E staining-based microscopic analysis. It is filed as functional, organism-based. In outline: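 Male C57BL/6 mice (18−22 g; n=8 per group). Compound in 0.1% CMC-Na given by tail vein injection 15 min before intraperitoneal LPS (20 mg/kg); controls received saline. Mice were sacrificed 6 h after LPS, and serum and lung tissue were collected.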

Assay [12] relates to Serine/threonine-protein kinase B-raf (Homo sapiens), P15056 [V600E]. The experiment in a line: Inhibition of human partial length BRAF V600E mutant (S429 to E741 residues) expressed in mammalian expression system at 1 uM by Kinomescan method. The method, boiled down:
as §3

Assay [13] deals with Mast/stem cell growth factor receptor Kit (Homo sapiens) (UniProt P10721). The experiment in a line: Inhibition of wild-type human partial length KIT (I571 to D952 residues) expressed in bacterial expression system at 1 uM by Kinomescan method. In outline: (§4)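 KINOMEscan competition binding panel (98 kinases) run by the provider, compound screened once at 1 μM. Read-out is percent of control: [(test signal − positive control signal)/(negative control signal − positive control signal)] × 100. DMSO negative control sets 100% Ctrl and a control compound sets 0% Ctrl; lower values mean stronger hits.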

The target of assay [14] is Activin receptor type-1B (Homo sapiens) (UniProt P36896). The assay is described as follows: Inhibition of wild-type human ACVR1B (S187 to I505 residues) expressed in bacterial expression system at 1 uM by Kinomescan method. The method, boiled down:
as §3

Assay [15] has as its target Inhibitor of nuclear factor kappa-B kinase subunit alpha (Homo sapiens) (UniProt O15111). The assay is described as follows: Inhibition of wild-type human full length IKK-alpha (M1 to E745 residues) expressed in mammalian expression system at 1 uM by Kinomescan method. The method, boiled down:
as §3

Assay [16] concerns Mast/stem cell growth factor receptor Kit (Homo sapiens), P10721 [V559D,T670I]. The assay is described as follows: Inhibition of human partial length KIT V559D/T670I double mutant (Y545 to D952 residues) expressed in bacterial expression system at 1 uM by Kinomescan method. The method, boiled down: as §4
Assay [17] concerns the target cAMP-dependent protein kinase catalytic subunit alpha (Homo sapiens) (UniProt P17612). The experiment in a line: Inhibition of wild-type human partial length PKAC-alpha (G10 to F351 residues) expressed in bacterial expression system at 1 uM by Kinomescan method. In outline: as §2
In assay [18] the target is Phosphatidylinositol 4,5-bisphosphate 3-kinase catalytic subunit alpha isoform (Homo sapiens) (UniProt P42336). The experiment in a line: Inhibition of wild-type human partial length PIK3CA (R108 to N1068 residues) expressed in mammalian expression system at 1 uM by Kinomescan method. The method, boiled down:
as §2

Assay [19] has as its target Proto-oncogene tyrosine-protein kinase receptor Ret (Homo sapiens) (UniProt P07949). The experiment in a line: Inhibition of wild-type human partial length RET (E713 to D1014 residues) expressed in bacterial expression system at 1 uM by Kinomescan method. The method, boiled down:
as §2

Assay [20] deals with Glycogen synthase kinase-3 beta (Homo sapiens) (UniProt P49841). The experiment in a line: Inhibition of wild-type human full length GSK3B (M1 to T433 residues) expressed in mammalian expression system at 1 uM by Kinomescan method. In outline: as §3
Assay [21] addresses RAC-alpha serine/threonine-protein kinase (Homo sapiens) (UniProt P31749). The assay is described as follows: Inhibition of wild-type human partial length AKT1 expressed in bacterial expression system at 1 uM by Kinomescan method. The method, boiled down: as §3
Assay [22] deals with Mitogen-activated protein kinase 8 (Homo sapiens) (UniProt P45983). The experiment in a line: Inhibition of wild-type human full length JNK1 (M1 to Q384 residues) expressed in mammalian expression system at 1 uM by Kinomescan method. The method, boiled down:
as §3

As for `O=C(Nc1ccc2[nH]nc(-c3ccc4[nH]ccc4c3)c2c1)c1c(Cl)cccc1Cl`, the inhibition result in [1], in [2], in assay [3], in [4], in assay [5] and in assay [6] was “inactive” each time. For the same compound, the inhibition entry in assay [7], in [8], in [9], in [10], in assay [12] and in assay [13] was “inactive” throughout. For the same compound, the inhibition entry in [14], in assay [15], in [16], in assay [17], in assay [18] and in assay [19] was “inactive” in each case. In addition, the inhibition entry in assay [20], in [21] and in assay [22] was “inactive” throughout. In assay [11], the outcome was Active.
